In ChEMBL document CHEMBL1135105, “Design, synthesis and biochemical evaluation of AC ring mimics as novel inhibitors of the enzyme estrone sulfatase (ES)” (Bioorg Med Chem Lett, 2002):

Key:
Steryl-sulfatase = biological target: T1, Steryl-sulfatase (Homo sapiens, UniProt P08842); assay: Compound was evaluated for its inhibitory activity against estrone sulfatase enzyme
T1 sequence (P08842 whole entry): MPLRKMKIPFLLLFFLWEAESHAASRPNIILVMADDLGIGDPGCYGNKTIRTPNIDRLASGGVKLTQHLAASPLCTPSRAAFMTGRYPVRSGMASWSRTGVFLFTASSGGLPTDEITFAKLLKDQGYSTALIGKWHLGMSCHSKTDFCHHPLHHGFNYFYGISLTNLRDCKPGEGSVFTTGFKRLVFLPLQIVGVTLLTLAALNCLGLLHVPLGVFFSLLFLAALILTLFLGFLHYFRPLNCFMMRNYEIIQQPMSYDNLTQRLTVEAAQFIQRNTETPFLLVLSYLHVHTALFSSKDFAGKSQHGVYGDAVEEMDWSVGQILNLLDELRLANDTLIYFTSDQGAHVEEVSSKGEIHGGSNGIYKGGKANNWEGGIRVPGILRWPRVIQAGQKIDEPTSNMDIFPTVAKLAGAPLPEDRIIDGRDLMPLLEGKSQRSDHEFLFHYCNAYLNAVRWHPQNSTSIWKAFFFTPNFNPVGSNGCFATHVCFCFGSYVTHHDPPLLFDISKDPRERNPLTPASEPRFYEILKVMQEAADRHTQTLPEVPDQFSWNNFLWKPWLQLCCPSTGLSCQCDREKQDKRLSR
Summary of the method: (§1)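 They are added to tubes holding [3H]estrone sulfate (300,000 dpm) and inhibitor, which was dried from ethanol under nitrogen. Incubation runs 20 min at 37 °C and is quenched with toluene. Radioactivity in the toluene extract is counted. Triplicates are run alongside no-inhibitor controls and boiled-microsome blanks.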

[1] = biological target: T2, Steryl-sulfatase (Homo sapiens) (UniProt P08842); assay: Compound was evaluated for its percent inhibition against the estrone sulfatase enzyme at a concentration of 5 uM
T2 sequence (whole entry): T1 sequence (P08842 whole entry)
Summary of the method: as §1, with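 “Placental microsomes, diluted to 115 µg/mL in 0.05 M Tris-HCl pH 7.2, are pre-warmed 5 min at 37 °C. They” for “They”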

[2] = Partition coefficient (logP); type: physicochemical; conditions: octanol/water
[3] = biological target: T2, Steryl-sulfatase (Homo sapiens); conditions: 10 uM

Structure (SMILES) | IC50 (Steryl-sulfatase) [uM tube-1] | inhibition [1] [%] | logP [2] | inhibition [3] [%]
N#Cc1ccc(-c2ccc(OS(N)(=O)=O)cc2)cc1 | 6.7 | 44.2 | 3.48 | –
COC(=O)c1ccc(-c2ccc(OS(N)(=O)=O)cc2)cc1 | 5.2 | 44.2 | 3.18 | –
CCOC(=O)c1ccc(-c2ccc(OS(N)(=O)=O)cc2)cc1 | 4.2 | 53.4 | 3.52 | –
NS(=O)(=O)Oc1ccc(-c2ccccc2)cc1 | 76.1 | 5.5 | 3.45 | –
Cc1cc(=O)oc2cc(OS(N)(=O)=O)ccc12 | 10 | – | 1.7 | 47.6
CCCCOC(=O)c1ccc(-c2ccc(OS(N)(=O)=O)cc2)cc1 | 5.8 | 48.4 | 4.38 | –
NS(=O)(=O)Oc1ccc2c3c(c(=O)oc2c1)CCCCC3 [IROSUSTAT] | – | 86.8 | 2.65 | –
CCCOC(=O)c1ccc(-c2ccc(OS(N)(=O)=O)cc2)cc1 | 3.5 | 60.5 | 3.99 | –
C[C@]12CC[C@@H]3c4ccc(OS(N)(=O)=O)cc4CCC3[C@@H]1CCC2=O (single isomer, unassigned) [EMATE] | 0.1 | – | 3.87 | –
